Measured values reported in ChEMBL document CHEMBL3045604, “Phytotoxicity of sarmentine isolated from long pepper (Piper longum) fruit” (J Agric Food Chem, 2010).
The source made the active and inactive calls. The calls are words filed in the database; no cut-off is given here.

What was measured:
Echinochloa crus-galli [1] = test: (§1) Phytotoxicity against Echinochloa crus-galli (barnyard grass) assessed as mortality measured after 3 days at 5 mg/ml by foliar spraying; format: functional; details: for mortality at 5000 µg/mL: 72 h
Procedure, shortened: (§2)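 Whole plants sprayed on the foliage with freshly prepared test solution at 5 mg/mL. Spray volume was matched to foliar surface area, roughly 1 to 3 mL per pot. One or two pots were treated per species, depending on foliar area and plant availability.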

Oryza sativa = test: Herbicidal activity against Oryza sativa (rice) (M-104) Oryza sativa L assessed as mortality measured after 3 days at 5 mg/ml by foliar spraying; format: organism-based; details: in vivo, other, 72 h; procedure, shortened: as §2
Rumex crispus = test: Phytotoxicity against curly dock Rumex crispus assessed as mortality measured after 3 days at 5 mg/ml by foliar spraying; format: functional; details: 72 h; procedure, shortened: as §2
Solanum nigrum = test: Phytotoxicity against Solanum nigrum (black nightshade) assessed as mortality measured after 3 days at 5 mg/ml by foliar spraying; format: functional; details: 72 h; procedure, shortened: as §2
Mutarda arvensis = test: Phytotoxicity against wild mustard Sinapis arvensis assessed as mortality measured after 3 days at 5 mg/ml by foliar spraying; format: functional; details: 72 h; procedure, shortened: as §2
Poa annua = test: Phytotoxicity against annual bluegrass Poa annua assessed as mortality measured after 3 days at 5 mg/ml by foliar spraying; format: functional; details: 72 h; procedure, shortened: as §2
Chenopodium album = test: Phytotoxicity against Chenopodium album assessed as mortality measured after 3 days at 5 mg/ml by foliar spraying; format: functional; details: 72 h; procedure, shortened: as §2
Taraxacum officinale = test: Phytotoxicity against dandelion Taraxacum officinale (dandelion) assessed as mortality measured after 3 days at 5 mg/ml by foliar spraying; format: functional; details: 72 h; procedure, shortened: as §2
Leptochloa = test: Phytotoxicity against Leptochloa fascicularis (sprangletop) assessed as mortality measured after 3 days at 5 mg/ml by foliar spraying; format: functional; details: 72 h; procedure, shortened: as §2
Cyperus difformis = test: Phytotoxicity against sedge Cyperus difformis assessed as mortality measured after 3 days at 5 mg/ml by foliar spraying; format: functional; details: 72 h; procedure, shortened: as §2
Erigeron canadensis = test: Phytotoxicity against Conyza canadensis (horseweed)assessed as mortality measured after 3 days at 5 mg/ml by foliar spraying; format: functional; details: 72 h; procedure, shortened: as §2
Digitaria sanguinalis = test: Phytotoxicity against Digitaria sanguinalis (hairy crabgrass) assessed as mortality measured after 3 days at 5 mg/ml by foliar spraying; format: functional; details: 72 h; procedure, shortened: as §2
Convolvulus arvensis = test: Phytotoxicity against Convolvulus arvensis assessed as mortality measured after 3 days at 5 mg/ml by foliar spraying; format: functional; details: 72 h; procedure, shortened: as §2
Echinochloa crus-galli [2] = test: as §1; format: functional; details: 72 h; procedure, shortened: as §2
Amaranthus retroflexus = test: Phytotoxicity against Amaranthus retroflexus assessed as mortality measured after 3 days at 5 mg/ml by foliar spraying; format: functional; details: 72 h; procedure, shortened: as §2

O=C(/C=C/c1ccccc1)N1CCCCC1
mortality at 5000 µg/mL (Echinochloa crus-galli [1]): 40%

CCCCC/C=C\C=C\C(=O)OCC
mortality at 5000 µg/mL (Echinochloa crus-galli [1]): < 20%

CCCCCCC/C=C/C(=O)NC1CCCC1
mortality at 5000 µg/mL (Echinochloa crus-galli [1]): < 20%

CCCCC/C=C\C=C\C(=O)NC1CCCC1
mortality at 5000 µg/mL (Echinochloa crus-galli [1]): < 20%

O=C(/C=C/c1ccccc1)NC1CCCC1
mortality at 5000 µg/mL (Echinochloa crus-galli [1]): < 20%

CCCCCCC/C=C/C(=O)N1CCCC1
mortality at 5000 µg/mL (Echinochloa crus-galli [1]): 80%

O=C(/C=C/c1ccccc1)N1CCCC1
mortality at 5000 µg/mL (Echinochloa crus-galli [1]): 80%

CCCCCCC/C=C/C(=O)N1CCCCC1
mortality at 5000 µg/mL (Echinochloa crus-galli [1]): 80%

CCCCCCC/C=C/C(=O)N1CCCCCC1
mortality at 5000 µg/mL (Echinochloa crus-galli [1]): 80%

O=C(/C=C/c1ccccc1)N1CCCCCC1
mortality at 5000 µg/mL (Echinochloa crus-galli [1]): < 20%

C1CCCNCC1
mortality (Echinochloa crus-galli [1]): inactive

C1CCNC1
mortality (Echinochloa crus-galli [1]): inactive

C1CCNCC1
mortality (Echinochloa crus-galli [1]): inactive

NC1CCCC1
mortality (Echinochloa crus-galli [1]): inactive

CCCCCCC/C=C/C(=O)O [2E-DECENOIC ACID]
mortality at 5000 µg/mL (Echinochloa crus-galli [1]): 80%

CCCCC/C=C\C=C\C(=O)N1CCCCCC1 [(2E,4Z-DECADIENOYL)HEXAMETHLENEIMINE]
mortality at 5000 µg/mL (Echinochloa crus-galli [1]): 80%

CCCCC/C=C\C=C\C(=O)N1CCCCC1 [(2E,4Z-DECADIENOYL)PIPERIDINE]
mortality at 5000 µg/mL (Echinochloa crus-galli [1]): 80%

CCCCC/C=C\C=C\C(=O)N1CCCC1 [(2E,4Z-DECADIENOYL)PYRROLIDINE]
mortality at 5000 µg/mL (Echinochloa crus-galli [1]): 80%

O=C(O)/C=C/c1ccccc1 [CINNAMIC ACID]
mortality at 5000 µg/mL (Echinochloa crus-galli [1]): 60%

CCCCCCCCCC(=O)O [DECANOIC ACID]
mortality at 5000 µg/mL (Echinochloa crus-galli [1]): 80%

CCCCCCCCCC(=O)N1CCCCCC1 [N-(DECANOYL)HEXAMETHYLENEIMINE]
mortality at 5000 µg/mL (Echinochloa crus-galli [1]): 80%

CCCCCCCCCC(=O)N1CCCCC1 [N-(DECANOYL)PIPERIDINE]
mortality at 5000 µg/mL (Echinochloa crus-galli [1]): 80%

CCCCCCCCCC(=O)N1CCCC1 [N-(DECANOYL)PYRROLIDINE]
mortality at 5000 µg/mL (Echinochloa crus-galli [1]): 80%

CCCCCCCCCC(=O)NC1CCCC1 [N-CYCLOPENTYLDECANAMIDE]
mortality at 5000 µg/mL (Echinochloa crus-galli [1]): < 20%

CCCCC/C=C/C=C/C(=O)N1CCCC1 [SARMENTINE]
mortality at 5000 µg/mL (Echinochloa crus-galli [1]): 80%
mortality (Oryza sativa): Not Active
mortality at 5000 µg/mL (Rumex crispus): 80%
mortality at 5000 µg/mL (Solanum nigrum): 80%
mortality at 5000 µg/mL (Mutarda arvensis): 80%
mortality at 5000 µg/mL (Poa annua): 80%
mortality at 5000 µg/mL (Chenopodium album): 80%
mortality at 5000 µg/mL (Taraxacum officinale): 80%
mortality at 5000 µg/mL (Leptochloa): 80%
mortality at 5000 µg/mL (Cyperus difformis): 20%
mortality at 5000 µg/mL (Erigeron canadensis): < 20%
mortality at 5000 µg/mL (Digitaria sanguinalis): 80%
mortality at 5000 µg/mL (Convolvulus arvensis): 80%
mortality at 5000 µg/mL (Echinochloa crus-galli [2]): 80%
mortality at 5000 µg/mL (Amaranthus retroflexus): 80%
